# From ChEMBL document CHEMBL3421533, “The Discovery of Orally Bioavailable Tyrosine Threonine Kinase (TTK) Inhibitors: 3-(4-(heterocyclyl)phenyl)-1H-indazole-5-carboxamides as Anticancer Agents” (J Med Chem, 2015)
# Key:
# [1] = molecular target: Proto-oncogene tyrosine-protein kinase receptor Ret (Homo sapiens, UniProt P07949, V804M); experiment: Inhibition of human Ret V804M mutant by millipore radiometric assay
# Summary of the method: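 Radiometric profiling against a 278-kinase panel was done with ATP at Km. Half-maximal inhibitory concentrations were then determined for the kinases most inhibited.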
# [2] = AUCinfinity in Sprague-Dawley rat at 5 mg/kg, po by LC-MS/MS analysis; format: ADME, organism-based; design: time infinity, dose 5 mg/kg, route oral; settings: plasma
# [3] = Half life in iv dosed dog; format: ADME, organism-based, Canis lupus familiaris; settings: in vivo
# [4] = Plasma protein binding in mouse; format: ADME; settings: read-out: PPB (converted)
# [5] = Cytotoxicity against human H23 cells after 5 days by sulforhodamine B assay; format: functional; settings: NCI-H23, 120 h
# Summary of the method: (§1)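 Cancer lines were seeded at 800–6000 cells per well according to growth rate, 24 h before compound overlay. After culture, cells were fixed in situ and stained with sulforhodamine B. GI50 values were derived by curve fitting.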
# A2780 = experiment: Cytotoxicity against human A2780 cells after 5 days by sulforhodamine B assay; format: functional; settings: A2780, 120 h; summary of the method: as §1
# Proto-oncogene tyrosine-protein kinase receptor Ret, sequence (P07949 29-1114 V804M limits assumed): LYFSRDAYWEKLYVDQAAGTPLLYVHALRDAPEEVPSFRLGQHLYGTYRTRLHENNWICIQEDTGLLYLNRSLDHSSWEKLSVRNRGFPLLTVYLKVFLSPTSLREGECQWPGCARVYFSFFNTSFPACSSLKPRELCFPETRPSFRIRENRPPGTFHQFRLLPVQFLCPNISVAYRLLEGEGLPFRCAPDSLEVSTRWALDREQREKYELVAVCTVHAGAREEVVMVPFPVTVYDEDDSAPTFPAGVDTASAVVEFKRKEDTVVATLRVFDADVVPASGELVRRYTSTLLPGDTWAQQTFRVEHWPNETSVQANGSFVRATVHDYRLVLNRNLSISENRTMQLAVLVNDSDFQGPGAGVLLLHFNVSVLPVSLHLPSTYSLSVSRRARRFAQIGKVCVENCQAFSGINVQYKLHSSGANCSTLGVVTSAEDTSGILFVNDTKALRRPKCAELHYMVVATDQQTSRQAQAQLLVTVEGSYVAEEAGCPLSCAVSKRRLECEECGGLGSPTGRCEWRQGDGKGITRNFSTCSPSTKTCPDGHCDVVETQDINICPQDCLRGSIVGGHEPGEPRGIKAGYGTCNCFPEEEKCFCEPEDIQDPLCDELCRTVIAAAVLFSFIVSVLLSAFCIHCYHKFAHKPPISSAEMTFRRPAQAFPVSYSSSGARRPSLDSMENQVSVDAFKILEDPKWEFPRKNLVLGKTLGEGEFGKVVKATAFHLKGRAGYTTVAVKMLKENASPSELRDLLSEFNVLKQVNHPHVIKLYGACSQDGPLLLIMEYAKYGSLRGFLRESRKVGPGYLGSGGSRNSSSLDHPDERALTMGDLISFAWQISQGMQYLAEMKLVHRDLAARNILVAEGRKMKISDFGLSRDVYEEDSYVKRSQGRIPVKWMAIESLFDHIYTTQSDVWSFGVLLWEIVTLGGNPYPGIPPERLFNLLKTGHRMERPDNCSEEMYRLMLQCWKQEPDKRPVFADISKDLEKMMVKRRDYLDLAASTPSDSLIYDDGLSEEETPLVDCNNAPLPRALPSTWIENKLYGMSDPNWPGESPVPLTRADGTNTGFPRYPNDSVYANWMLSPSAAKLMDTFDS
smiles,measurement,setting,value
O=C(N[C@@H](c1ccccn1)C1CC1)c1ccc2[nH]nc(-c3ccc(N4[C@H]5CC[C@H]4CC(O)C5)cc3)c2c1 (stereo in doubt; 75),IC50,[1],280 nM
same,AUC(0-inf),[2],550 ng·h/mL
same,half-life,[3],1.2 h
same,fraction unbound,[4],0.042
same,GI50,[5],36 nM
same,GI50,A2780,20 nM
